According to ChEMBL document CHEMBL4196182, “Hexaricins, Pradimicin-like Polyketides from a Marine Sediment-Derived Streptosporangium sp. and Their Antioxidant Effects” (J Nat Prod, 2018):

Columns and labels:
Format in all cases: functional
[1] = Antioxidant activity assessed as hydroxyl radical scavenging activity incubated for 10 mins in presence of salicylic acid
Outline: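 Modified Smirnoff method. Equal volumes of sample in MeOH, FeSO4 (6 mM) and ethanolic salicylic acid (6 mM), then H2O2 (6 mM), giving final sample levels of 0.2−1 mg/mL. Held 10 min at room temperature, then read at 510 nm. Scavenging % uses blanks with and without H2O2 against the negative control. EC50 taken at 50% scavenging. Repeated at least three times, mean ± standard deviation.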

[2] = Antioxidant activity assessed as DPPH radical scavenging activity incubated for 30 mins by UV/visible spectrophotometric analysis
Outline: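 Test samples in MeOH at 1.875−120 μg/mL reacted with DPPH in MeOH (negative control DPPH 0.1 mM). Absorbance read at 517 nm; scavenging % computed against the DPPH-only control, correcting for sample absorbance without DPPH. EC50 is the concentration giving 50% scavenging. Independent repeats at least three times, reported as mean ± standard deviation.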

[3] = Antioxidant activity assessed as superoxide anion radical scavenging activity incubated for 20 mins measured every 30 secs for 5 mins in presence of pyrogallol

Compound | EC50 [1] | EC50 [2] | EC50 [3]
COc1c2c(c(O)c3c1[C@H](O)Cc1cc(CC(C)=O)c(C(=O)O)c(O)c1-3)C(=O)c1cccc(O)c1C2=O | 840 µM | 25 µM | 681 µM
COc1c2c(c(O)c3c1C(=O)c1c(O)cccc1C3=O)-c1c(cc3c(c1O)C(=O)OC(C)(O)C3)CC2 (centres undefined) | 619 µM | 2.9 µM | 83 µM
CCC(=O)O[C@@H]1Cc2cc3c(c(O)c2-c2c(O)c4c(c(OC)c21)C(=O)c1c(O)cccc1C4=O)C(=O)O[C@H](C)C3 | 831 µM | 30 µM | 754 µM
COc1c2c(c(O)c3c1[C@H](O)Cc1cc4c(c(O)c1-3)C(=O)O[C@H](C)C4)C(=O)c1cccc(O)c1C2=O | 723 µM | 21 µM | 589 µM
COc1c2c(c(O)c3c1C(=O)c1c(O)cccc1C3=O)-c1c(cc3c(c1O)C(=O)OC(C)(OC)C3)CC2 (centres undefined) | 519 µM | 2.7 µM | 139 µM
COc1c2c(c(O)c3c1[C@H](OC(=O)C(C)C)Cc1cc4c(c(O)c1-3)C(=O)O[C@H](C)C4)C(=O)c1cccc(O)c1C2=O | 804 µM | 30 µM | 746 µM
COc1c2c(c(O)c3c1C(=O)c1c(O)cccc1C3=O)-c1c(cc3c(c1O)C(=O)O[C@H](C)C3)CC2 | 1530 µM | 42 µM | 1100 µM
CC(C)(C)c1cc(O)ccc1O [E319] | 1920 µM | 10 µM | 482 µM
